The values that follow come from ChEMBL document CHEMBL4699498 (J Med Chem, 2020).

The structures appear in SMILES notation. pIC50: −log10 of the molar value. Calls of active or inactive are those of the source. The rule behind the calls is not given here. A value given as a limit tells only on which side of the number the result lay.

The target of series [1] is T1, Protein cereblon/Poly [ADP-ribose] polymerase 1 (Homo sapiens, UniProt P09874+Q96SW2). Briefly: Protac activity at CRBN/PARP1 in human Capan1 cells assessed as PARP1 protein degradation at 1 to 10 nM incubated for 24 hrs by western blot analysis. The settings on record: CAPAN-1, dose nM 1-10, time 24.0 hrs. Format: cell-based. The method in brief: (§1)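 Capan-1 cells were treated 24 h (1-1000 nM, or a wider dose range for DC50). Lysis was in RIPA buffer with protease inhibitors, and 20-30 μg protein was blotted. PARP1 was normalized to β-tubulin and to DMSO control, quantified by densitometry. DC50 came from two independent experiments.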
Target sequence in this assay (P09874 2-1014 limits assumed): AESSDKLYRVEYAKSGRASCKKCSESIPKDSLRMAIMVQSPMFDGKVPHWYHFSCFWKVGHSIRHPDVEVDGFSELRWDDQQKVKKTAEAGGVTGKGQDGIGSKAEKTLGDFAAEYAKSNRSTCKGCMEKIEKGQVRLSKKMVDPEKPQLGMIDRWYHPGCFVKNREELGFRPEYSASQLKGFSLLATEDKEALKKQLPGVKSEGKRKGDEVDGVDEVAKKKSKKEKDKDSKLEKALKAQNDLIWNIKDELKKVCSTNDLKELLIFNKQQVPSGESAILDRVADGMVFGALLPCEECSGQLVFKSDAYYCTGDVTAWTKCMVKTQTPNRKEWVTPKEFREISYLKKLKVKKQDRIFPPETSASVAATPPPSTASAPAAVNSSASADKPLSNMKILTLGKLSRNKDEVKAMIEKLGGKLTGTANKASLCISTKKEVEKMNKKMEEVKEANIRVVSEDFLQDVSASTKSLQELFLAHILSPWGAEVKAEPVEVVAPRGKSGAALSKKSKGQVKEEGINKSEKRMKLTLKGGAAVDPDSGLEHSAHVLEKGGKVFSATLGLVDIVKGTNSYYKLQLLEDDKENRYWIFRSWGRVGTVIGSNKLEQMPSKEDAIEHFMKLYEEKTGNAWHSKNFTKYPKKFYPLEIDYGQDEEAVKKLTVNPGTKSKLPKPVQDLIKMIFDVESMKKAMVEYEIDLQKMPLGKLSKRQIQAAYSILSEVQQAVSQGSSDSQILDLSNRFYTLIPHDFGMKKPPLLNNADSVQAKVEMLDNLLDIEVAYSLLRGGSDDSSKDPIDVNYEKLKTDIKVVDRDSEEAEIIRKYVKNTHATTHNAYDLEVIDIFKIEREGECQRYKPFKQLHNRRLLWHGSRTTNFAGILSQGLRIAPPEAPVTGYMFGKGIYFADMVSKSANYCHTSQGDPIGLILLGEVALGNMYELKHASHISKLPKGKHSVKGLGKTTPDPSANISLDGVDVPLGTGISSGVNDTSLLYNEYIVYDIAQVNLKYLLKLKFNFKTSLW
Target sequence in this assay (Q96SW2 whole entry partner): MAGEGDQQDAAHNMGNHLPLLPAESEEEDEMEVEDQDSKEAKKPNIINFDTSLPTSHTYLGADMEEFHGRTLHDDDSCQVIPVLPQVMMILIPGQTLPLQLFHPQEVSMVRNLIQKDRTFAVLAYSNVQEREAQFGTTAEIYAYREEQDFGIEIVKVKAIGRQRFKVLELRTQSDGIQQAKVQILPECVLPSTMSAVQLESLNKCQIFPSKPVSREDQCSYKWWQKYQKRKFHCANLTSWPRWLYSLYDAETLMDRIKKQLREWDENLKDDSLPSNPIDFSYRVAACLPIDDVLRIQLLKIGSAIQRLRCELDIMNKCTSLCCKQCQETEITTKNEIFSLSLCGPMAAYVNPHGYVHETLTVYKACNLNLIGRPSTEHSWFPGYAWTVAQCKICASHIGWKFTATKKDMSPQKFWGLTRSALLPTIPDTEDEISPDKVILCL
In general terms: Immunoblotting shows a protein as a band on a membrane.

The subject of the next series is CAPAN-1. Briefly: Induction of DNA damage in human Capan1 cells assessed as increase in gammaH2AX foci formation incubated for 24 hrs by Western blot analysis. The class given is functional, cell-based. Conditions: dose microM 0.1-10, time 24.0 hrs. The method in brief: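 MDA-MB-436 (BRCA1-/-) or Capan-1 (BRCA2-/-) cells were treated 24 h at the indicated concentrations. Lysis was in RIPA buffer with protease inhibitors, and 20-30 μg protein was run on SDS-PAGE. Blots were probed for γH2AX, with β-tubulin as the loading control, and detected by ECL.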

The target in series [2] is Poly [ADP-ribose] polymerase 1 (Homo sapiens, UniProt P09874). Briefly: Inhibition of recombinant human C-terminal His-tagged PARP1 expressed in Sf9 insect cells preincubated for 20 mins in presence of activated DNA followed by […] addition and further incubated for 2 hrs by chemiluminescence assay.
Poly [ADP-ribose] polymerase 1, sequence (P09874 whole entry): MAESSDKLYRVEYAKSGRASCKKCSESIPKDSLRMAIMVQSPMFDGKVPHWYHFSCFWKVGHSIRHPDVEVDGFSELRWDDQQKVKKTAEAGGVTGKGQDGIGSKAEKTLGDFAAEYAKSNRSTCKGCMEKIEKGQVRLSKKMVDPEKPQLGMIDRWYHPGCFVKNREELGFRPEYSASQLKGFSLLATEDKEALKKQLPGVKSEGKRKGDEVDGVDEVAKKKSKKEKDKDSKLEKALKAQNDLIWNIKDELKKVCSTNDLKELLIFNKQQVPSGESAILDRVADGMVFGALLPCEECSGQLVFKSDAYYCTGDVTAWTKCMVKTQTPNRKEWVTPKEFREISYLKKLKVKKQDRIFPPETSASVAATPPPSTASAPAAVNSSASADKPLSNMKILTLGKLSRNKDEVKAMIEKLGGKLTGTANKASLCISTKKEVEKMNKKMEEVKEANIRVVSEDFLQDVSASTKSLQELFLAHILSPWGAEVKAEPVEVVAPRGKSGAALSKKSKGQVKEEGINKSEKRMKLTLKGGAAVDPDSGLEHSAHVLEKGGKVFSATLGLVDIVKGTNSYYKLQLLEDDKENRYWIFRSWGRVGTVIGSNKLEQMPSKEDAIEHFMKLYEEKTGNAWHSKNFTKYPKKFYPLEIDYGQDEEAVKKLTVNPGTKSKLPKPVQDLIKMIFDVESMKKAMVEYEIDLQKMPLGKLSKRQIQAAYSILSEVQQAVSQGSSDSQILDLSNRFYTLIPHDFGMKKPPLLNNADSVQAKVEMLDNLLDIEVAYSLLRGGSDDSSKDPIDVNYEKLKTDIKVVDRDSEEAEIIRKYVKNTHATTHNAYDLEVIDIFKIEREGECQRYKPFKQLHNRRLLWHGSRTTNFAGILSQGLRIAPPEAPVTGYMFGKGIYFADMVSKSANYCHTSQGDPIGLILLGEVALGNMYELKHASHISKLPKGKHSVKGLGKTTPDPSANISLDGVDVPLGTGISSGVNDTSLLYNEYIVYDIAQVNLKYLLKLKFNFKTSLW
A further series relates to LNCaP. Briefly: Antiproliferation activity against human LNCAP assessed as cell growth inhibition incubated for 7 days by CCK-8 assay. The class given is functional, cell-based. The settings on record: time 7.0 day. The method in brief:
(§2)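 Cells were sub-cultured at least twice and seeded for 24 h before dosing. Compounds came from 10 mM DMSO stocks, given as 10 points of 3-fold serial dilution starting at 10-20 μM. Incubation was about 7 days (Capan-1 13 days) at 37 °C, 5% CO2. Read-out was CCK-8 absorbance at 450 nm, as % growth versus DMSO wells (duplicate wells). IC50 was fitted by nonlinear regression; three independent experiments.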
Background: Tetrazolium assays rely on reduction of a dye to a coloured formazan, in cell work by metabolically active cells.

Series [3] in a line: Acute toxicity in Balb/c mouse xenografted with Capan1 cells assessed as mean weight loss at 50 mg/kg, ip qd administered for 5 days in presence of cisplatin measured on day 10 relative to control. The class given is organism-based. The settings on record: in vivo, 240 h, time 10 day. The method in brief: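 Male BALB/c nude mice carried Capan-1 xenografts (5×10^6 cells s.c.), randomized at ~150 mm³ (6 per group). Treatment was 25 or 50 mg/kg intraperitoneally or 100 mg/kg by oral gavage, once daily on days 0-4. Cisplatin 6 mg/kg in saline was given intraperitoneally on day 2, 45 min after the partner drug. Tumor volume and body weight were measured 2-3 times weekly.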

Series [4] has as its target T1, Protein cereblon/Poly [ADP-ribose] polymerase 1. Briefly: Protac activity at CRBN/PARP1 in human Capan1 cells assessed as induction of PARP1 degradation at 1 to 1000 nM incubated for 24 hrs by Western blot analysis. Format: cell-based. The settings on record: CAPAN-1, dose nM 1-1000, time 24.0 hrs. The method in brief: as §1
Target sequence in this assay (P09874 2-1014 limits assumed): as the sequence (P09874 2-1014 limits assumed) above
Target sequence in this assay (Q96SW2 whole entry partner): as the sequence (Q96SW2 whole entry partner) above
For series [5] the target is unchanged. Briefly: Protac activity at CRBN/PARP1 in human SW-620 cells assessed as induction of PARP1 degradation at 10 nM incubated for 24 hrs by Western blot analysis relative to control. The class given is cell-based.
Target sequence in this assay (P09874 2-1014 limits assumed): as the sequence (P09874 2-1014 limits assumed) above
Target sequence in this assay (Q96SW2 whole entry partner): as the sequence (Q96SW2 whole entry partner) above
Series [6] shares this target. Briefly: Protac activity at CRBN/PARP1 in human MDA-MB-436 cells assessed as induction of PARP1 degradation at 10 nM incubated for 24 hrs by Western blot analysis relative to control. Format: cell-based. The method in brief:
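MDA-MB-436 cells (RPMI-1640, 10% FBS) seeded 24 h, then exposed to compound at 1, 10, 100 and 1000 nM for 24 h. Lysates in RIPA with protease inhibitors, 20-30 µg protein by SDS-PAGE, PARP1 immunoblot with β-tubulin loading control; PARP1/β-tubulin ratio normalized to DMSO control set at 100.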
Target sequence in this assay (P09874 2-1014 limits assumed): as the sequence (P09874 2-1014 limits assumed) above
Target sequence in this assay (Q96SW2 whole entry partner): as the sequence (Q96SW2 whole entry partner) above

Series [7] shares this target. Briefly: Protac activity at CRBN/PARP1 in human MDA-MB-436 cells assessed as induction of PARP1 degradation at 30 nM incubated for 24 hrs in presence of 0.1 to 1 uM PARP1 inhibitor olaparib by Western blot analysis.
Target sequence in this assay (P09874 2-1014 limits assumed): as the sequence (P09874 2-1014 limits assumed) above
Target sequence in this assay (Q96SW2 whole entry partner): as the sequence (Q96SW2 whole entry partner) above
The test system of another series is Mus musculus. Briefly: Induction of PARP1 degradation in SW-620 cells xenografted Balb/c mouse at 25 mg/kg, ip at 1 to 24 hrs by Western blotting analysis. Format: functional, organism-based. Conditions: time hrs 1-24. Put shortly:
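Male BALB/c nude mice carried subcutaneous SW620 xenografts (6×10^6 cells); at 200-300 mm³ they were randomized. A single 25 mg/kg intraperitoneal dose was given. Tumors were harvested at 1, 3, 6 and 24 h, and vehicle controls at 3 h. Tumors were frozen, ground in liquid nitrogen, and PARP1 was analysed by western blot against β-tubulin.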

Series [8] deals with T1, Protein cereblon/Poly [ADP-ribose] polymerase 1. Briefly: Protac activity at CRBN/PARP1 in human SW-620 cells assessed as induction of PARP1 degradation at 30 nM incubated for 24 hrs in presence of proteasome inhibitor MG132 by Western blot analysis. Format: cell-based.
Target sequence in this assay (P09874 2-1014 limits assumed): as the sequence (P09874 2-1014 limits assumed) above
Target sequence in this assay (Q96SW2 whole entry partner): as the sequence (Q96SW2 whole entry partner) above
The subject of another series is PC-3. Briefly: Antiproliferation activity against human PC-3 assessed as cell growth inhibition incubated for 7 days by CCK-8 assay. Format: functional, cell-based. Conditions: time 7.0 day. The method in brief: as §2
Series [9] can be described thus: AUCall in ICR mouse at 25 mg/kg, ip by LC-tandem mass spectrometry analysis. The class given is ADME, organism-based. Set-up: dose 25 mg/kg. The settings on record: in vivo. Put shortly:
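Female ICR mice (20-23 g, 6-7 weeks old, n = 3) received a single 25 mg/kg intraperitoneal dose formulated in 5% DMSO/15% Solutol HS15/80% D5W. Plasma was sampled at 0.5, 1, 2, 4, 6, 8 and 24 h and protein-precipitated with methanol. Compound was quantified by LC-MS/MS against a standard curve.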

A further series concerns HUVEC. Briefly: Cytotoxicity against HUVEC assessed as reduction in cell viability incubated for 120 hrs by CCK-8 assay. Format: cell-based. The settings on record: human.
The test system of the next series is SW-620. Briefly: Potentiation of TMZ induced antitumor activity against SW-620 cells xenografted in Balb/c mouse assessed as tumor growth suppression administered intraperitoneally once daily for 5 days. The class given is functional. The settings on record: dose mg/kg 5-10, time 5.0 day. Put shortly: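 Male BALB/c nude mice carried SW620 xenografts (6×10^6 cells s.c.), randomized at ~150 mm³ (6 per group). TMZ 50 mg/kg was given orally once daily on days 0-4, 45 min after the partner drug. Partners were 5 or 10 mg/kg intraperitoneally or 10 mg/kg by oral gavage, daily for 5 days. Vehicle was 5% DMSO/20% PEG400/10% Cremophor EL/65% saline. Tumor volume and body weight were recorded 2-3 times weekly.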

Series [10] can be described thus: Cytotoxicity against […] H9c2 cells assessed as reduction in cell viability incubated for 120 hrs by CCK-8 assay. The class given is cell-based. Conditions: h9c2, 120 h.
Series [11] addresses T1, Protein cereblon/Poly [ADP-ribose] polymerase 1. Briefly: Protac activity at CRBN/PARP1 in human SW-620 cells assessed as induction of PARP1 degradation at 30 nM incubated for 24 hrs in presence of 0.1 to 1 uM CRBN ligand pomalidomide by Western blot analysis. Format: cell-based.
Series [12] has the same target. Briefly: Protac activity at CRBN/PARP1 in human MDA-MB-231 cells assessed as induction of PARP1 degradation measured after 24 hrs by Western blot analysis. The class given is cell-based. The method in brief: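 Concentration-response over a wide range, 24 h exposure; PARP1 quantified by western blot and normalized to β-tubulin density; DC50 derived from two biologically independent experiments.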
Target sequence in this assay (P09874 whole entry): as the sequence (P09874 whole entry) above
Target sequence in this assay (Q96SW2 whole entry): as the sequence (Q96SW2 whole entry partner) above

Broadly, the pIC50 is the negative decadic logarithm of the IC50, by convention in mol/L. Broadly, the AUC is the area under the concentration-time curve, a measure of exposure. A high value points to high exposure. Usually DC50 stands for the concentration at which degradation of the target reaches its halfway point. On to `O=C(CCCCCCCCCCC(=O)N1CCN(C(=O)c2cc(Cc3n[nH]c(=O)c4ccccc34)ccc2F)CC1)NCCNc1cccc2c1C(=O)N(C1CCC(=O)NC1=O)C2=O` (stereo not drawn), for which the result (in series [1]; with LNCaP; in [4]; in the series on Mus musculus; in the series on PC-3) was Active. In addition, the Activity result with CAPAN-1 was “Dose-dependent effect”; in series [3] it was 12%; in series [5] it was over 99%; in series [6], over 99%; with HUVEC, “Non-Toxic”; with SW-620, “Dose-dependent effect”. The Activity entry in series [10] was “Non-Toxic”. Further, in series [2], the pIC50 is 8.64. In addition, the outcome in series [7], in series [8] and in [11] was inactive. The AUC in series [9] is 5320 ng·h/mL. In [12], the DC50 came to 0.228 nM.
